This is an account of results in ChEMBL document CHEMBL4715841, “Discovery of dihydropyrazino-benzimidazole derivatives as metabotropic glutamate receptor-2 (mGluR2) positive allosteric modulators (PAMs)” (Eur J Med Chem, 2020).

Where only a bound is given, the exact number is not on record here.

For assay [1], the target named is Metabotropic glutamate receptor 2 (Homo sapiens, UniProt Q14416).
The next assay has as its target Cytochrome P450 2C19 (Homo sapiens, UniProt P33261). Put plainly: Inhibition of CYP2C19 (unknown origin). It is filed as ADME. The essentials: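 Isoform-specific CYP450 inhibition, reported as IC50 in µM.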

Metabotropic glutamate receptor 2, sequence (Q14416 whole entry, canonical isoform): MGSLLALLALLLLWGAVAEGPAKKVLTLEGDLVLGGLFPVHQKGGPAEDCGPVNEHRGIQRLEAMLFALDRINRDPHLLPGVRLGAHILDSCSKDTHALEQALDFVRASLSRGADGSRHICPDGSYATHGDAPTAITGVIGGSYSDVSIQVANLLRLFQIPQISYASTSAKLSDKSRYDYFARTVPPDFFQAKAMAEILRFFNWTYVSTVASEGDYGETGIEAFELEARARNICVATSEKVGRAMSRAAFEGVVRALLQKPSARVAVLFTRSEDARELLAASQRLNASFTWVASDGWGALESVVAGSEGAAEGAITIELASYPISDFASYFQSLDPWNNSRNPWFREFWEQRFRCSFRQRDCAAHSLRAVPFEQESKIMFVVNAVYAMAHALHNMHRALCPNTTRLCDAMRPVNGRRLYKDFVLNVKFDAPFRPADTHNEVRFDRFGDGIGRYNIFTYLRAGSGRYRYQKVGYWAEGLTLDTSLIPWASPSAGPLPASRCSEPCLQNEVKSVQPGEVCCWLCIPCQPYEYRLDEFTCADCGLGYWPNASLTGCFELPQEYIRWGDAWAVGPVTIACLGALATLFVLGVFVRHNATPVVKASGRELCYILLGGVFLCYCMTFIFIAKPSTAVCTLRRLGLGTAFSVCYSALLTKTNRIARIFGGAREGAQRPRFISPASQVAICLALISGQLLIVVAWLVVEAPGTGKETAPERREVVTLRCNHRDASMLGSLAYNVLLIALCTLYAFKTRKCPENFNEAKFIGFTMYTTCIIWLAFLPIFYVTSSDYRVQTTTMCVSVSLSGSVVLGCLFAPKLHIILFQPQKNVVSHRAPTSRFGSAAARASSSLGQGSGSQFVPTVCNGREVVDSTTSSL
Cytochrome P450 2C19, sequence (P33261 whole entry, canonical isoform): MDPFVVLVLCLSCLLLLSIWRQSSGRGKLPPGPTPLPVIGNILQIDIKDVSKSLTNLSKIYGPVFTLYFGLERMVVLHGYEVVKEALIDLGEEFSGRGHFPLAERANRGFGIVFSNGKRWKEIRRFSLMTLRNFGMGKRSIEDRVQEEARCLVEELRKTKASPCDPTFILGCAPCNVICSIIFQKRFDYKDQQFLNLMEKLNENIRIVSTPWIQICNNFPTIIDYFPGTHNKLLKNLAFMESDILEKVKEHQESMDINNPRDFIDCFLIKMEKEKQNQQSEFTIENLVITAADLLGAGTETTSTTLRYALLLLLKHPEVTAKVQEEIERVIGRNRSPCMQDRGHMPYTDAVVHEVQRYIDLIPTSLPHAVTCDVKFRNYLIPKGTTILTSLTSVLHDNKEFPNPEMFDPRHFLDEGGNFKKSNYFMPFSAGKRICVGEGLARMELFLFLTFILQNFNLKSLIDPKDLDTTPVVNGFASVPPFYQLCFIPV

Turning to `COc1ccccc1C1CCN(Cc2nc3ccccc3n2C)CC1`, in assay [1], the EC50 stood at 870 nM.
In assay [1], `c1ccc(CCCCN2CCn3c(nc4ccccc43)C2)cc1` yielded an EC50 of 420 nM.
The same measure, in the same setting: with `Fc1cc(Cl)ccc1CCCCN1CCn2c(nc3ccccc32)C1` the figure was 540 nM.
`Fc1cccc(CCN2CCn3c(nc4ccccc43)C2)c1` returned a half-maximal effective concentration (EC50) in assay [1] of 4700 nM.
On to `Fc1ccc(CCCCN2CCn3c(nc4ccccc43)C2)c(F)c1`, for which the response in assay [1] was half-maximal at 340 nM (EC50).
The same measure, in the same setting: the value for `O=C1c2nc3ccccc3n2CCN1CCCCOc1ccc(F)cc1Br` was 50 nM; that for `Fc1cc(C(F)(F)F)ccc1CCCCN1CCn2c(nc3ccccc32)C1` was 970 nM.
Molecule `c1ccc(CCCCCN2CCn3c(nc4ccccc43)C2)cc1` had an EC50 in assay [1] of 130 nM.
On the same count and under the same terms, with `COc1ccc(CCCCN2CCn3c(nc4ccccc43)C2)cc1` the figure was 2280 nM; with `Fc1ccc(OCCCN2CCn3c(nc4ccccc43)C2)cc1Cl`, 170 nM; with `Cc1ccc(CCN2CCn3c(nc4ccccc43)C2)cc1`, 2430 nM.
Regarding `Fc1ccc(SCCCN2CCn3c(nc4ccccc43)C2)cc1F`, the EC50 in assay [1] is 90 nM.
Same read-out and setting: with `Cc1ccccc1OCCCCN1CCn2c(nc3ccccc32)C1=O` the figure was 90 nM; with `COc1ccc(CCN2CCn3c(nc4ccccc43)C2)cc1`, 2740 nM.
On to `Fc1ccc(SCCCN2CCn3c(nc4ccccc43)C2)c(F)c1`, for which the EC50 in assay [1] was found to be 350 nM.
For the molecule `Fc1ccc(OCCCN2CCn3c(nc4ccccc43)C2)cc1F`, it took 540 nM to reach a half-maximal effect in assay [1] (EC50).
Still for that read-out and setting: the value for `O=C1c2nc3ccccc3n2CCN1CCCCOc1ccc(Cl)cc1` was 70 nM.
In the case of `O=C1c2nc3ccccc3n2CCN1CCCCOc1ccc(OC(F)(F)F)cc1`, the concentration for half-maximal inhibition (IC50) against Cytochrome P450 2C19 was > 10000 nM.
Turning to `O=C1c2nc3ccccc3n2CCN1CCCOc1ccc(Cl)c(Cl)c1`, the EC50 in assay [1] was found to be 90 nM.
In the case of `O=C1c2nc3ccccc3n2CCN1CCCCOc1ccc(F)cc1F`, the EC50 in assay [1] turned out to be 50 nM.
On the same count and under the same terms, with `c1ccc(SCCCN2CCn3c(nc4ccccc43)C2)cc1` the figure was 260 nM.
Turning to `COc1ccc(CCCCN2CCn3c(nc4ccccc43)C2)c(F)c1`, a half-maximal effect in assay [1] (EC50) was put at 1210 nM.
Consider `Clc1ccc(SCCCN2CCn3c(nc4ccccc43)C2)cc1`, for which the concentration giving a half-maximal response (EC50) in assay [1] was 550 nM.
Regarding `N#Cc1ccc(CCCCN2CCn3c(nc4ccccc43)C2)cc1`, in assay [1], the EC50 amounted to 2400 nM.
`Fc1ccc(SCCCN2CCn3c(nc4ccccc43)C2)cc1` yielded a 50% effective concentration (EC50) in assay [1] of 320 nM.
Same read-out and setting: with `O=C1c2nc3ccccc3n2CCN1CCCCOc1ccc(C(F)(F)F)cc1` the figure was 40 nM.
The same measure, in the same setting: the value for `Clc1ccc(OCCCN2CCn3c(nc4ccccc43)C2)cc1Cl` was 70 nM.
Take `Brc1ccc(SCCCN2CCn3c(nc4ccccc43)C2)cc1`: the concentration giving a half-maximal response (EC50) in assay [1] turned out to be 270 nM.
`Cn1c(CN2CCC(c3ccccc3F)CC2)nc2ccccc21`: the EC50 in assay [1] worked out at 130 nM.
